Assay outcomes (PubChem BioAssay)
HUVEC inhibit = inhibitors of HUVEC proliferation, primary screen, cell-based, 384-well. CellTiter-Glo luminescence, 72 h; active compounds read low. actives 1.1% (n = 86,000). viability, % at 10 µM (by protocol);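 active = viability at or below 30%; inactive = viability above 30%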;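 also: 100% = median luminescence of DMSO-only cell control wells on each plate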
H69AR growth 86K = proliferation blockers of H69AR lung cancer cells, primary screen, cell-based, human, 86K library; viability, % at 10 µM; H69AR lung tumor viability, ATP luminescence, 72 h; active compounds read low; actives 6% (n = 85,000); AID 598, 2007;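 active = viability at or below 40%; inactive = viability above 40%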;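 also: multidrug resistant small cell line overexpressing MRP-1 efflux transporter; 100% = mean luminescence of untreated control wells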
Pyk2 oligo antag = antagonists of Pyk2 self-association, primary screen, Q293 cells, FERM NanoBiT luminescence, HTS; actives 0.83% (n = 99,000); Protein-tyrosine kinase 2-beta (Homo sapiens), Q14289; active compounds read low; z-score (the deposit names both 25 µM and 10 µM);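 active = Z-score of -3 or lower, scaled per plate to the spread of control and sample wells; inactive = z-score above -3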;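 also: negative z-score means lost luminescence so less FERM oligomerization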
HCT116 PTEN-null = growth suppression of PTEN-null HCT116, primary screen, cell-based, CellTiter-Glo; HCT116 PTEN-null viability, 60 h; active compounds read low; AID 827, 2007; actives 1.2% (n = 140,000); viability, % at 10 µM;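 active = viability at or below a set limit, 4 SD under the median of all tested compounds, cut at about 3.7% in these data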;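 also: PTEN knockout HCT116 line with beta catenin targeted HCT116 as companion control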
HCT116 bCat-KO = primary screen for growth suppressors in beta-catenin knockout HCT116 cells (colon tumor, human); HCT116 beta-catenin knockout viability, CellTiter-Glo, 60 h; active compounds read low; actives 1.5% (n = 140,000); viability, % at 10 µM;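 active = viability at or under a set limit, the compound median less 4 SD, cut at about 6% in these data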;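 also: 0% = Hyamine 1622 control at 20 µM and 100% = untreated cell control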
Fibroblast inh = antiproliferative effect on LL 47 fibroblasts – human, LL 47 cells, CellTiter-Glo luminescence, primary screen | LL 47 human lung fibroblast viability, ATP luminescence; active compounds read low | actives 1.1% (n = 85,000) | viability, % at 10 µM;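 active = viability at or below 50% in the single dose screen; inactive = viability above 50%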;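 also: compound exposure lasted 72 h before the ATP readout; 100% = median luminescence of untreated cell-only wells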
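Material: human LL 47 lung fibroblast cells; quantity: 1,150 cells/well; medium: IMEM plus 15% FBS; doses: 0.1% DMSO in all compound wells; timing: overnight attachment after seeding, then 72 h compound exposure at 37 °C; detection: CellTiter-Glo luminescence; measure: % viability of median cell-only signal; controls: cell-only wells, no compound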
Active calls of the source: *; · = no result given. This excerpt belongs to a sample that is enriched for hits.

SMILES | HUVEC inhibit | H69AR growth 86K | Pyk2 oligo antag | HCT116 PTEN-null | HCT116 bCat-KO | Fibroblast inh
O=c1cc(CN2CCN(c3ccccc3)CC2)c2cc(O)c(-c3ccccc3)cc2o1 | 34.6 | 5.0* | -0.04 | 83.9 | 86.8 | 48.3*
O=C(CSc1nncs1)Nc1ccc(Cl)cn1 | · | · | · | 104.2 | 97.5 | ·
CC1CCN(c2oc(-c3ccccc3Cl)nc2C#N)CC1 | 90.5 | 84.2 | -1.06 | 81.8 | 88.2 | 96.2
Nc1ccc(C(=O)n2c3ccccc3c3ccccc32)cc1 | 44.7 | 18.6* | -1.49 | 15.4 | 12.6 | 49.9*
CC1=NOC(=O)/C1=C/c1ccc(-c2ccc(Cl)cc2)o1 | 55.9 | 2.5* | -1.38 | 16.0 | 18.0 | 8.7*
Cc1ccc(CNC(=O)CCNC(=O)c2ccco2)cc1 | 101.6 | 51.2 | -0.56 | 102.2 | 97.6 | 107.1
CCCCN(CCCC)S(=O)(=O)c1ccc(C(=O)Nc2nnc(CSC)o2)cc1 | · | · | -1.75 | 16.3 | 17.1 | ·
CC1(C(=O)NC2CCCCCCC2)CC1(Cl)Cl (configuration not stated) | · | · | 0.24 | 94.0 | 97.4 | ·
COc1ccc(OC)c(S(=O)(=O)Nc2ccc(Oc3ccccc3)cc2)c1 | 90.6 | 94.4 | -3.64* | 71.5 | 85.3 | 91.6
CCOc1ccc2c(c1)C(=NNC(=O)c1ccncc1)c1cc(OCC)ccc1-2 | · | · | · | 2.4* | 3.7* | ·
Cc1cc(Nc2ccc(Cl)cc2)nc(NCc2ccccc2)n1 | · | · | · | 1.4* | 1.1* | ·
Cc1nn(C)c(C(=O)N/N=C/c2ccc(C(F)(F)F)cc2)c1[N+](=O)[O-] | · | · | -0.35 | 95.8 | 93.2 | ·
Cc1ccc(-n2nc(C)c3c(C)c(CCC(=O)NCc4ccccc4)c(C)nc32)cc1 | 66.0 | 32.2* | · | 78.4 | 76.6 | 77.2
Cc1ccc2c(c1)c1c(n2CC(O)Cn2c(C)nc3ccccc32)CCCC1 (configuration not stated) | 10.8* | 1.5* | · | 69.7 | 53.9 | 90.0
Cc1ccc(-c2nn(-c3ccccc3)c3[nH]c(=O)c(CNCc4ccccc4)cc23)cc1 | 4.8* | 92.4 | -0.06 | 13.4 | 3.5* | 72.4
Cc1ccccc1Cn1c(=N)n(CC(=O)c2ccc([N+](=O)[O-])cc2)c2ccccc21 | · | · | · | 1.4* | 1.9* | ·
O=C(c1ccc2snnc2c1)N1CCCCC1 | 92.8 | 99.6 | 0.03 | 104.9 | 100.2 | 104.3
COCCn1c(C)cc(C(=O)CSc2nc(C)nc3sc4c(c23)CCC4)c1C | 95.5 | 79.2 | 0.33 | · | · | 91.7
N=c1c(S(=O)(=O)c2ccccc2)cc2c(=O)n3ccccc3nc2n1CCN1CCOCC1 | 91.0 | 73.1 | · | · | · | 103.0
COC1(OC)N=C(N)C2(C#N)C(c3ccc4c(c3)OCO4)C12C#N (configuration not stated) | 84.4 | 32.9* | 0.28 | 116.5 | 86.9 | 87.2
O=C(N/N=C/c1c[nH]c2ccccc12)c1[nH]c2ccc(Br)cc2c1-c1ccccc1 | · | · | · | 1.2* | 1.3* | ·
COC(=O)c1cc(NS(=O)(=O)c2ccc(NCc3cccnc3)c([N+](=O)[O-])c2)cc(C(=O)OC)c1 | · | · | · | 101.7 | 100.8 | ·
Cc1nnc(NC(=O)CSc2nc3ccccc3o2)s1 | 96.9 | 107.2 | -0.81 | 101.9 | 95.9 | 106.2
COc1ccc(-c2nnc(SCc3ccccc3)n2N)cc1 | 94.8 | · | -0.48 | 102.0 | 104.4 | 101.2
COc1ccc(CNC(=O)c2ccc(-c3ccccc3)cc2)cc1 | · | · | -0.6 | 95.9 | 101.7 | ·
SMILES | HUVEC inhibit | H69AR growth 86K | Pyk2 oligo antag | HCT116 PTEN-null | HCT116 bCat-KO | Fibroblast inh
CC1(C)Cc2c(c(N3CCOCC3)nc3snc(N)c23)CO1 | 58.2 | 94.5 | -0.45 | 1.9* | 1.9* | 3.5*
CCCOc1ccc(C2NC(=S)NC(c3ccccc3)=C2C(=O)Nc2ccc(C)cc2)cc1OC (configuration not stated) | · | · | · | 75.4 | 86.3 | ·
CCC(=O)N1c2ccc(S(=O)(=O)CCC(=O)N3CCn4c3nc3ccccc34)cc2CC1C (configuration not stated) | 88.2 | 1.9* | 1.37 | 81.0 | 67.3 | 43.5*
CCOC(=O)c1[nH]c2c(c1C)C(=O)CC(c1ccc(F)cc1)C2 (configuration not stated) | 54.3 | 99.8 | · | 13.2 | 12.9 | 57.8
O=C(NNC(=O)c1cc(-c2ccc(Cl)cc2Cl)nc2ccccc12)Nc1ccccc1 | · | · | -3.48* | 10.2 | 9.9 | ·
Cc1c(NC(=O)COC(=O)c2c3c(nc4ccccc24)CCCC3)c(=O)n(-c2ccccc2)n1C | · | · | · | 88.2 | 93.7 | ·
CCCNC(=O)CSc1nnc(-c2ccccc2Br)n1-c1cccc(C(F)(F)F)c1 | · | · | · | 89.3 | 79.5 | ·
COC(=O)C1C(=O)C2=C(CC1C)NC(C)=C(C(=O)OCCOc1ccccc1)C2c1ccc(C)o1 (configuration not stated) | 91.1 | 82.7 | -3.87* | 81.1 | 82.6 | 101.3
Cc1cc(NC(=O)c2c(F)cccc2Cl)n(-c2nc3ccccc3[nH]2)n1 | 59.5 | 28.2* | -2.28 | 16.3 | 21.3 | 79.2
COc1ccc(-c2csc3nc(-c4ccc(C)cc4)oc(=O)c23)cc1OC | · | · | · | 1.8* | 1.7* | ·
COC(=O)c1cc(=O)nc2sc(-c3ccc(F)cc3)nn12 | 78.9 | 35.6* | 1.16 | 92.9 | 92.4 | 93.4
O=C(NC1CCCCC1)N(C1=NCCCCC1)c1ccc(Br)cc1 | · | · | · | 90.2 | 88.8 | ·
CCCn1c(N2CCN(CC(=O)c3c(C)n(C)c4ccc(OC)cc34)CC2)nc2c1c(=O)[nH]c(=O)n2C | 96.9 | 33.4* | 0.23 | 18.4 | 14.9 | 40.6*
Cc1ccc(C)c(NC(=S)NC(NC(=O)Cc2cccc3ccccc23)C(Cl)(Cl)Cl)c1 (configuration not stated) | 4.3* | 2.3* | -0.1 | 2.6* | 17.1 | 4.4*
COc1ccccc1CC(=O)Nc1ccc(-c2noc(COc3cccc(C)c3C)n2)cc1 | 79.6 | 38.1* | · | 82.4 | 74.6 | 105.4
CN(CC1CCCO1)S(=O)(=O)c1ccc(C(=O)Nc2nc(-c3ccccn3)cs2)cc1 (configuration not stated) | 44.6 | 54.6 | · | 8.0 | 3.9* | 41.5*
C=CCn1c(SCCCC)nc(O)cc1=O | 106.4 | 101.1 | · | 95.1 | 104.5 | 102.0
Cc1ccccc1N1C(S)=C(C#N)C(=O)NC12CCCCC2 | · | · | · | 85.5 | 84.2 | ·
CCc1ccc(-c2cn(-c3nc(C)cc(C)n3)c(=N)o2)cc1 | 58.6 | 1.2* | -0.55 | 60.8 | 70.3 | 84.2
COc1ccc(-c2nc(C#N)c(NCCCN3CCOCC3)o2)cc1 | · | · | · | 100.4 | 95.3 | ·
COc1cccc2c1C(=O)C=C(C)C2=O | · | · | · | 2.9* | 1.8* | ·
C=CCN1C(=O)N/C(=C/c2ccc(C)o2)C1=O | · | · | · | 105.6 | 93.7 | ·
O=C(/C=C/c1ccc(Br)cc1)NC(=S)NNC(=O)c1ccco1 | 61.0 | 36.0* | -0.07 | 45.2 | 35.9 | 72.7
COCCCn1c(SCC(=O)Nc2ccc(NC(=O)c3ccco3)c(OC)c2)nc2ccccc2c1=O | 96.6 | 31.9* | -0.15 | 104.0 | 92.0 | 93.5
C=CCn1c(O)c(C2=c3ccccc3=NC2=O)s/c1=N/c1nccs1 | 65.8 | 23.2* | · | 26.9 | 27.7 | 41.7*
Cn1cc(C2NC(=O)c3c(sc4c3CCCC4)N2)c2ccccc21 (configuration not stated) | 84.8 | 28.0* | · | · | · | 90.7
CN1CCN(C(c2ccc(F)cc2)c2nnnn2Cc2cccs2)CC1 (configuration not stated) | 87.8 | 99.6 | -0.22 | 93.7 | 83.4 | 95.2
Cc1ccc(-c2nc3ccccc3o2)cc1NC(=S)NC(=O)c1cccs1 | · | · | -2.42 | 73.5 | 94.1 | ·
Fc1cccc(-c2cc3nc4c(c(N5CCOCC5)n3n2)CCCC4)c1 | 92.2 | 63.2 | -3.2* | 70.3 | 76.1 | 94.0
COc1cccc(NS(=O)(=O)c2c(C)cc(C)cc2C)c1 | 90.4 | 92.9 | -0.47 | 80.7 | 88.1 | 96.2
